# Bioassay records from PubChem BioAssay.
# OX1R antag-1 – OX1R (HCRTR1) antagonists, primary screen, fluorescence, CHO/OX1R cells, Fluo-8 calcium, orexin A; Orexin/Hypocretin receptor type 1 (Homo sapiens), O43613; Fluo-8 calcium fluorescence; inhibition, % at 5 µM; actives 0.43% (n = 330,000);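 active = inhibition above its plate's threshold, mean inhibition of all tested compounds on the plate plus 3 SD, cut at about 37% in these data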;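 also: 0% = orexin A challenge wells and 100% = SB-334867-A antagonist wells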
# Target sequence (O43613 whole entry, looked up): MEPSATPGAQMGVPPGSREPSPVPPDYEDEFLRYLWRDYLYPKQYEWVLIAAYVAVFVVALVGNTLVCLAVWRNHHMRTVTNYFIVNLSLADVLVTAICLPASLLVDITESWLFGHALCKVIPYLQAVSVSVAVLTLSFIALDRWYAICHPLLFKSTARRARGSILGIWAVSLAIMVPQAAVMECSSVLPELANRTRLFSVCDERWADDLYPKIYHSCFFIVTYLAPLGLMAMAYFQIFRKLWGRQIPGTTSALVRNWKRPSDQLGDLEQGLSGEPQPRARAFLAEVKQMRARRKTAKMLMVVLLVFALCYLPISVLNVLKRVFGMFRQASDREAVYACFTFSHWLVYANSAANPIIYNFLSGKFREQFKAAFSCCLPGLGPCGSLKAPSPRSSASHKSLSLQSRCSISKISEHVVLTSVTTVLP
# TRPN1 ag – zebrafish TRPN1 channel agonists, primary screen, cell-based, HEK293, calcium fluorescence | HEK293 zebrafish TRPN1-YFP, Fluo-8 calcium fluorescence; 100% = response to 87 µM carbachol | actives 0.18% (n = 220,000) | activation, % at 3 µM | transient receptor potential cation channel N1 (TRPN1/NompC), Danio rerio;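 active = activation above its plate's cutoff, the mean activation of test wells on that plate plus 3 SD, cut at about 19% in these data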;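 also: 0% = DMSO alone and 100% = 87 µM carbachol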
#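 Assay system: Zebrafish TRPN1-YFP in HEK293 cells | Incubation: Dye loading 1 h at 37 °C, then 30 min room temperature | Measured by: Kinetic Fluo-8 fluorescence, ex 470-495, em 515-575 nm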
# CHO parental Ca – ATP-evoked calcium signal inhibitors, parental CHO, primary screen, counter-screen for OX1R antagonist project, cell-based, fluorescence, Fluo-8 calcium dye; parental CHO-K1, ATP-induced calcium, Fluo-8 fluorescence; inhibition, % at 5.6 µM; actives 0.63% (n = 330,000); AID 463079, 2010;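 active = inhibition above that plate's mean sample inhibition plus 3 SD, cut at about 26% in these data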;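 also: 0% = ATP-challenged DMSO wells and 100% = DMSO wells without ATP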
#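 Material: Parental CHO cells | Reagent: ATP | Compound dosing: Single nominal dose of 5.6 µM per compound | Detection: Intracellular calcium via Fluo-8 no-wash fluorescent dye | Read-out: % inhibition of ATP-induced calcium mobilization | Benchmarks: Low control ATP plus DMSO, high control DMSO only | Replicates: Singlicate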
# TRPML3 ag – human TRPML3 channel agonists, primary screen, cell-based, HEK293 TRPML3-YFP, Fluo-8 calcium fluorescence, 3 µM | 100% = the carbachol control signal | activation, % at 3 µM | AID 1448, 2008 | actives 0.29% (n = 220,000);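 active = activation above its plate's cutoff, the mean activation of the plate's test wells plus 3 SD, cut at about 12% in these data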;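 also: 0% = DMSO only wells and 100% = carbachol wells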
#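 Test system – HEK293 line with stable expression of human TRPML3-YFP channel · Control set – carbachol 87 µM final as high control (100%), DMSO as low control (0%) · Signal – Fluo-8 calcium dye fluorescence, ex 470-495, em 515-575 nm · Incubation – 1-h 37 °C dye load, 5-s basal, 120-s post-compound reads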
# OX1R antag-2 – antagonists of human orexin 1 receptor (OX1R); Orexin/Hypocretin receptor type 1 (Homo sapiens), O43613; OX1R-expressing cells, FRET antagonist read-out; inhibition, % at 6.6 µM; actives 1.8% (n = 330,000); AID 485270, 2010; in the data active = inhibition mostly above about 38%, no sharp cut-off; inactive = mostly below about 40%;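 also: 0% = agonist challenge alone and 100% = reference antagonist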
# The depositor's hits bear a star; / = not tested or not shown. An excerpt weighted towards active compounds, which were near 2.5% of everything screened.
SMILES,OX1R antag-1,TRPN1 ag,CHO parental Ca,TRPML3 ag,OX1R antag-2
C[C@]1(CC/C(=C/CO)CO)[C@H](CO)CC[C@@]23COC(=O)C2=CCC[C@@H]31,-7,/,-11,/,12
N#C/C(=C/c1ccc(Sc2nc3ccccc3[nH]2)o1)c1cccc(Br)c1,19,-1,29,-1,80*
CC(CCC(C)C(C)(C)C)[C@@H]1CC[C@H]2C3C[C@H](OS(O)(=S)=S)[C@H]4C[C@H](OS(O)(=S)=S)[C@@H](OS(O)(=S)=S)C[C@]4(C)[C@H]3CC[C@]12C (stereo not given in full) (tested in a mixture with another compound),101*,/,84*,/,66*
CCCN(CC(=O)Nc1cc(Cl)ccc1Cl)C(=O)/C=C/c1cc(OC)ccc1OC,32,/,-19,/,43*
CC(CCc1ccccc1)NC(=O)COC(=O)c1ccc([N+](=O)[O-])cc1 (stereo not given),-23,/,-18,/,13
O=C(O)Cn1cc(/C=c2/sc3nc4ccccc4n3c2=O)c2ccccc21,19,1,-12,0,59*
COc1cc(C(=S)N2CCOCC2)ccc1OC(=O)c1cc(OC)c(OC)c(OC)c1,-40,/,-15,/,14
COc1cccc(/C=N/Nc2snc(SC)c2C#N)c1O,10,11,0,10,60*
O=C(CN1C(=O)c2ccccc2C1=O)N1CCN(S(=O)(=O)c2ccccc2)CC1,-1,/,-13,/,10
FC(F)(F)c1cccc(NC(=S)N2CCN(c3cccc(C(F)(F)F)c3)CC2)c1,-6,-1,69*,0,16
O=C(C[n+]1ccccc1)N/N=C/c1cc(Br)ccc1F,-15,/,-7,/,14
COc1ccc(N=C2SC(CC(=O)Nc3ccccc3)C(=O)N2CCc2ccccn2)cc1 (stereo not given),16,-1,-5,0,69*
O=C(NN(c1ccccc1)c1ccccc1)c1ccccc1F,-15,/,-1,/,12
COc1ccc(CN(C)S(=O)(=O)c2nnc(NC(=O)c3cccc(F)c3)s2)cc1OC,-28,/,-1,/,43*
CN(C)c1ncc(S(=O)(=O)c2ccccc2)c(=O)[nH]1,-8,/,-9,/,4
Cc1cccc(OCCn2nc(C(=O)O)c3ccccc3c2=O)c1,-24,-1,-17,0,31
CCN1CCN(c2cc(N3CCN(C(=O)c4ccco4)CC3)c3c4c(onc24)-c2ccccc2C3=O)CC1,-26,/,-20,/,69*
CN1C(C(=O)NCc2ccc(OC(F)(F)F)cc2)CC2Cn3c(nc4cc(Cl)c(Cl)cc43)C21 (stereo not given),-5,/,-9,/,0
N#Cc1ccccc1N1CCN(C(=O)c2ccc(NC(=O)c3ccc(Br)o3)cc2)CC1,-27,/,-9,/,13
N#C/C(=C(/O)CSc1ccccn1)c1nc2ccccc2s1,71*,7,66*,2,29
COC(=O)C/C=N/N=C1/NC(=O)/C(=C/C(=O)O)S1,-14,1,-12,0,24
O=C(O)CC1c2ccccc2CCN1S(=O)(=O)c1cccs1 (stereo not given),-4,/,-4,/,13
Cc1cc(OCc2ccc(C(=O)n3cccn3)o2)ccc1Cl,-4,2,-9,0,23
O=C(Nc1ccc(Cl)cc1)Nc1cccc2nsnc12,2,8,13,5,44*
Cc1nnc(SCC(=O)N2CCC(c3noc4ccc(F)cc34)CC2)s1,-21,0,-10,0,5
SMILES,OX1R antag-1,TRPN1 ag,CHO parental Ca,TRPML3 ag,OX1R antag-2
COc1cccc(CNc2ccccn2)c1O,-12,/,-11,/,8
O=C(C1CCCO1)N1CCN(C(=S)Nc2cc(F)cc(F)c2)CC1 (stereo not given),5,/,1,/,-1
CCOC(=O)C1CCN(C(=O)COC(=O)CSc2ccc(C(N)=O)cc2[N+](=O)[O-])CC1,-11,/,-5,/,55*
Cc1nn(CC(=O)N(C)c2c(N)n(Cc3ccccc3)c(=O)[nH]c2=O)c(C)c1[N+](=O)[O-],0,/,-17,/,1
CCOC(=O)C1CCN(C2=C(NS(=O)(=O)c3ccc(Br)cc3)C(=O)c3ccccc3C2=O)CC1,-41,/,-33,/,75*
Fc1ccc(NC(=S)N2CCN(c3ccccn3)CC2)cc1Cl,-11,/,1,/,7
O=[N+]([O-])c1ccc(/C=C2\CCC(C3=CCCC3)=C2N2CCOCC2)cc1,-21,0,-3,1,33
O=C1c2cccnc2C(=O)N1Cc1ccccc1,-11,1,-1,0,21
COc1ccc(NC(=O)CSCC(=O)Nc2ccccc2N2CCCCC2)cc1,-8,/,-30,/,36*
CNc1nc2cc([N+](=O)[O-])c([N+](=O)[O-])cc2nc1NC,27,27*,59*,9,45
CC(C)CCN(C(=O)CCCSc1nc2ccccc2[nH]1)c1c(N)n(Cc2ccccc2)c(=O)[nH]c1=O,-28,/,-30,/,34
CCN(CC)c1ccc(CNc2ccc3c(c2)ncn3CC)cc1,0,/,46*,/,-9
CC(C)N(CC(O)COc1ccc(CC(N)=O)cc1)CC(O)COc1ccc(CC(N)=O)cc1 (stereo not given),-7,/,0,/,-10
C[C@H](CCC(=O)O)[C@H]1CC[C@H]2[C@@H]3[C@H](O)C[C@@H]4C[C@H](O)CC[C@]4(C)[C@H]3CC[C@]12C,2,/,-3,/,14
Cn1ncc2c(Nc3ccc(Cl)c(Cl)c3)ncnc21,8,/,-12,/,65*
O=C(Nc1ccc2snnc2c1)Nc1cccc2ccccc12,6,12,27*,6,58*
COCc1cc(=O)[nH]c2cc(NC(=O)c3cccc(OC)c3)c(C)cc12,-12,/,-14,/,9
CCn1nc(C)cc1-c1nnc(Sc2ncc([N+](=O)[O-])s2)n1C,8,/,24,/,52*
Cc1cc(C(=O)CN2C(=O)C(=O)N(Cc3ccccc3)C2=O)c(C)n1-c1ccc2c(c1)OCCO2,-13,0,-9,1,10
COc1ccccc1C(=O)Oc1ccc(C(C)(C)C)cc1,-10,-2,41*,0,3
CCOc1ccccc1NC(=O)C(Sc1ccccc1)c1ccccc1 (stereo not given),59*,1,57*,-1,37
Cc1ccccc1Cn1c(C)nc2ccccc21,13,/,41*,/,64
COc1ccc(/C=C2\Oc3ccccc3C2=O)cc1,1,/,-10,/,22
Cc1ccc(-c2nnc(Nc3ccc4c(c3)OCO4)c3ccccc23)cc1S(=O)(=O)NC(C)C,38,-1,31*,1,38
COc1cc(C)c(CN2CCC(n3nccc3NC(=O)C3CC3)CC2)cc1C,-7,/,-9,/,24
Cc1cc(C)cc(NC(=O)c2nnn(Cc3cc(C)ccc3C)c2N)c1,80*,16,68*,11,12
NC(=O)[C@@H]1CCCCNc2c(I)cc([N+](=O)[O-])cc2C(=O)N[C@@H](CCC(=O)O)C(=O)N[C@@H](CO)C(=O)N1,0,-1,-8,0,41
